Active and inactive are the calls of the source. No cut-off for these calls is given here.

One test relates to NCI-H522. Kind of test: Anticancer activity against human NCI-H522 cells. In kind it is functional. The essentials:
(§1)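 NCI-DTP 60 cell line screen; GI50 values supplied by NCI-DTP. HCT-116 GI50 for some entries determined instead by a separate group (Henry Ford Hospital). Compounds failing initial single-dose testing at 10 μM (<25% growth inhibition) were not taken to five-dose testing.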
For orientation: GI50 means the concentration giving 50% growth inhibition. A lower GI50 goes with greater sensitivity of the cells. `CC[C@@H]1NC(=O)[C@@H](C)C/C(C)=C/[C@H](C)C[C@H](C)OC(=O)C[C@H](c2ccc(O)cc2)NC(=O)[C@@H](Cc2c(Br)[nH]c3ccccc23)N(C)C1=O` [JASPLAKINOLIDE D]: the concentration for 50% growth inhibition (GI50) was 30 nM.
Still for that read-out and setting: in the case of `C/C1=C\[C@H](C)C[C@H](C)OC(=O)C[C@H](c2ccc(O)cc2)NC(=O)[C@@H](Cc2c(Br)[nH]c3ccccc23)N(C)C(=O)[C@H](C)NC(=O)CC1` [JASPLAKINOLIDE F] it was 610 nM.
As for `CCOC(=O)C[C@@H](NC(=O)[C@@H](Cc1c(Br)[nH]c2ccccc12)N(C)C(=O)[C@H](C)NC(=O)[C@@H](C)C/C(C)=C/[C@H](C)C[C@H](C)O)c1ccc(O)cc1`, growth was halved (GI50) at 40 nM.

Another test deals with HCT-116. Description: Antimicrofilament activity in human HCT116 cells assessed as loss of microfilament at 0.05 uM by rhodamine-phalloidin staining. In kind it is functional, cell-based.
Consider `CCOC(=O)C[C@@H](NC(=O)[C@@H](Cc1c(Br)[nH]c2ccccc12)N(C)C(=O)[C@H](C)NC(=O)[C@@H](C)C/C(C)=C/[C@H](C)C[C@H](C)O)c1ccc(O)cc1`, for which the outcome was inactive.

For a further test, the system named is U-251. Description: Anticancer activity against human U251 cells. In kind it is functional. The essentials: as §1
Regarding `CC[C@@H]1NC(=O)[C@@H](C)C/C(C)=C/[C@H](C)C[C@H](C)OC(=O)C[C@H](c2ccc(O)cc2)NC(=O)[C@@H](Cc2c(Br)[nH]c3ccccc23)N(C)C1=O` [JASPLAKINOLIDE D], it took 10 nM to inhibit growth by half (GI50). This counts as double-digit nanomolar.
For `C/C1=C\[C@H](C)C[C@H](C)OC(=O)C[C@H](c2ccc(O)cc2)NC(=O)[C@@H](Cc2c(Br)[nH]c3ccccc23)N(C)C(=O)[C@H](C)NC(=O)CC1` [JASPLAKINOLIDE F], halving of growth (GI50) required 50 nM. This GI50 is about 5-fold higher than that of the compound before.
With `CCOC(=O)C[C@@H](NC(=O)[C@@H](Cc1c(Br)[nH]c2ccccc12)N(C)C(=O)[C@H](C)NC(=O)[C@@H](C)C/C(C)=C/[C@H](C)C[C@H](C)O)c1ccc(O)cc1`, growth was halved (GI50) at 50 nM.

In another test the test system is HCT-116. Kind of test: Antimicrofilament activity in human HCT116 cells assessed as additional loss of microfilament at 5 uM by rhodamine-phalloidin staining. The test is classed as functional, cell-based.
As to `CCOC(=O)C[C@@H](NC(=O)[C@@H](Cc1c(Br)[nH]c2ccccc12)N(C)C(=O)[C@H](C)NC(=O)[C@@H](C)C/C(C)=C/[C@H](C)C[C@H](C)O)c1ccc(O)cc1`, the result was Active.

In another test the test system is IGROV-1. Kind of test: Anticancer activity against human IGROV1 cells. The test is classed as functional. The method in brief:
as §1
`CC[C@@H]1NC(=O)[C@@H](C)C/C(C)=C/[C@H](C)C[C@H](C)OC(=O)C[C@H](c2ccc(O)cc2)NC(=O)[C@@H](Cc2c(Br)[nH]c3ccccc23)N(C)C1=O` [JASPLAKINOLIDE D] gave a GI50 of 8 nM.
Still for that read-out and setting: in the case of `C/C1=C\[C@H](C)C[C@H](C)OC(=O)C[C@H](c2ccc(O)cc2)NC(=O)[C@@H](Cc2c(Br)[nH]c3ccccc23)N(C)C(=O)[C@H](C)NC(=O)CC1` [JASPLAKINOLIDE F] it was 20 nM.
`CCOC(=O)C[C@@H](NC(=O)[C@@H](Cc1c(Br)[nH]c2ccccc12)N(C)C(=O)[C@H](C)NC(=O)[C@@H](C)C/C(C)=C/[C@H](C)C[C@H](C)O)c1ccc(O)cc1` displayed a concentration for 50% growth inhibition (GI50) of 170 nM.

A further test relates to HCT-116. Kind of test: Antimicrofilament activity in human HCT116 cells assessed as loss of microfilament network at 0.5 uM by rhodamine-phalloidin staining. In kind it is functional, cell-based.
With `CCOC(=O)C[C@@H](NC(=O)[C@@H](Cc1c(Br)[nH]c2ccccc12)N(C)C(=O)[C@H](C)NC(=O)[C@@H](C)C/C(C)=C/[C@H](C)C[C@H](C)O)c1ccc(O)cc1`, the result was Active.

The next test deals with A498. Description: Anticancer activity against human A498 cells. In kind it is functional. The essentials:
as §1
Consider `CC[C@@H]1NC(=O)[C@@H](C)C/C(C)=C/[C@H](C)C[C@H](C)OC(=O)C[C@H](c2ccc(O)cc2)NC(=O)[C@@H](Cc2c(Br)[nH]c3ccccc23)N(C)C1=O` [JASPLAKINOLIDE D], for which the GI50 was found to be 2 nM.
Compound `C/C1=C\[C@H](C)C[C@H](C)OC(=O)C[C@H](c2ccc(O)cc2)NC(=O)[C@@H](Cc2c(Br)[nH]c3ccccc23)N(C)C(=O)[C@H](C)NC(=O)CC1` [JASPLAKINOLIDE F] had a concentration for 50% growth inhibition (GI50) of 210 nM.
In the case of `CCOC(=O)C[C@@H](NC(=O)[C@@H](Cc1c(Br)[nH]c2ccccc12)N(C)C(=O)[C@H](C)NC(=O)[C@@H](C)C/C(C)=C/[C@H](C)C[C@H](C)O)c1ccc(O)cc1`, it took 440 nM to inhibit growth by half (GI50).

Another test has as its system LOX IMVI. Kind of test: Anticancer activity against human LOXIMVI cells. In kind it is functional. The essentials: as §1
`CC[C@@H]1NC(=O)[C@@H](C)C/C(C)=C/[C@H](C)C[C@H](C)OC(=O)C[C@H](c2ccc(O)cc2)NC(=O)[C@@H](Cc2c(Br)[nH]c3ccccc23)N(C)C1=O` [JASPLAKINOLIDE D] displayed a GI50 of 3 nM.
Compound `C/C1=C\[C@H](C)C[C@H](C)OC(=O)C[C@H](c2ccc(O)cc2)NC(=O)[C@@H](Cc2c(Br)[nH]c3ccccc23)N(C)C(=O)[C@H](C)NC(=O)CC1` [JASPLAKINOLIDE F] showed a concentration for 50% growth inhibition (GI50) of 30 nM. This GI50 is about 10-fold higher than that of the compound before.
Consider `CCOC(=O)C[C@@H](NC(=O)[C@@H](Cc1c(Br)[nH]c2ccccc12)N(C)C(=O)[C@H](C)NC(=O)[C@@H](C)C/C(C)=C/[C@H](C)C[C@H](C)O)c1ccc(O)cc1`, for which the GI50 amounted to 160 nM. This GI50 is about 5.3-fold higher than that of the compound before.

The next test has as its system HCT-116. Description: Antimicrofilament activity in human HCT116 cells assessed as loss of microfilament at 0.01 uM by rhodamine-phalloidin staining. In kind it is functional, cell-based.
As to `CCOC(=O)C[C@@H](NC(=O)[C@@H](Cc1c(Br)[nH]c2ccccc12)N(C)C(=O)[C@H](C)NC(=O)[C@@H](C)C/C(C)=C/[C@H](C)C[C@H](C)O)c1ccc(O)cc1`, the outcome was inactive.

The next test has as its system HCT-116. Kind of test: Antimicrofilament activity in human HCT116 cells assessed as complete loss of microfilament network at GI50 concentration by rhodamine-phalloidin staining. In kind it is functional, cell-based.
For the compound `CCOC(=O)C[C@@H](NC(=O)[C@@H](Cc1c(Br)[nH]c2ccccc12)N(C)C(=O)[C@H](C)NC(=O)[C@@H](C)C/C(C)=C/[C@H](C)C[C@H](C)O)c1ccc(O)cc1`, the outcome was Active.

The subject of another test is MDA-MB-231. Kind of test: Anticancer activity against human MDA-MB-231 cells. The test is classed as functional. The method in brief: as §1
Turning to `CC[C@@H]1NC(=O)[C@@H](C)C/C(C)=C/[C@H](C)C[C@H](C)OC(=O)C[C@H](c2ccc(O)cc2)NC(=O)[C@@H](Cc2c(Br)[nH]c3ccccc23)N(C)C1=O` [JASPLAKINOLIDE D], growth was halved (GI50) at 20 nM.
Take `C/C1=C\[C@H](C)C[C@H](C)OC(=O)C[C@H](c2ccc(O)cc2)NC(=O)[C@@H](Cc2c(Br)[nH]c3ccccc23)N(C)C(=O)[C@H](C)NC(=O)CC1` [JASPLAKINOLIDE F]: growth was halved (GI50) at 260 nM.
Compound `CCOC(=O)C[C@@H](NC(=O)[C@@H](Cc1c(Br)[nH]c2ccccc12)N(C)C(=O)[C@H](C)NC(=O)[C@@H](C)C/C(C)=C/[C@H](C)C[C@H](C)O)c1ccc(O)cc1` came in with a concentration for 50% growth inhibition (GI50) of 740 nM.

The next test relates to HCT-116. Description: Anticancer activity against human HCT116 cells. In kind it is functional. The essentials: as §1
In turn, `CC[C@@H]1NC(=O)[C@@H](C)C/C(C)=C/[C@H](C)C[C@H](C)OC(=O)C[C@H](c2ccc(O)cc2)NC(=O)[C@@H](Cc2c(Br)[nH]c3ccccc23)N(C)C1=O` [JASPLAKINOLIDE D] showed a GI50 of 20 nM.
Regarding `C/C1=C\[C@H](C)C[C@H](C)OC(=O)C[C@H](c2ccc(O)cc2)NC(=O)[C@@H](Cc2c(Br)[nH]c3ccccc23)N(C)C(=O)[C@H](C)NC(=O)CC1` [JASPLAKINOLIDE F], the GI50 is 110 nM. This GI50 lies about 5.5-fold higher than the previous one.
In the case of `CCOC(=O)C[C@@H](NC(=O)[C@@H](Cc1c(Br)[nH]c2ccccc12)N(C)C(=O)[C@H](C)NC(=O)[C@@H](C)C/C(C)=C/[C@H](C)C[C@H](C)O)c1ccc(O)cc1`, the GI50 worked out at 280 nM.

Another test has as its system HCT-116. Kind of test: Antimicrofilament activity in human HCT116 cells assessed as loss of microfilament at 0.1 uM by rhodamine-phalloidin staining. The test is classed as functional, cell-based.
In the case of `CCOC(=O)C[C@@H](NC(=O)[C@@H](Cc1c(Br)[nH]c2ccccc12)N(C)C(=O)[C@H](C)NC(=O)[C@@H](C)C/C(C)=C/[C@H](C)C[C@H](C)O)c1ccc(O)cc1`, the outcome was inactive.

Another test has as its system HCT-116. Kind of test: Antimicrofilament activity in human HCT116 cells assessed as additional loss of microfilament at 1 uM by rhodamine-phalloidin staining. The test is classed as functional, cell-based.
With `CCOC(=O)C[C@@H](NC(=O)[C@@H](Cc1c(Br)[nH]c2ccccc12)N(C)C(=O)[C@H](C)NC(=O)[C@@H](C)C/C(C)=C/[C@H](C)C[C@H](C)O)c1ccc(O)cc1`, the outcome was Active.

A further test has as its system DU-145. Kind of test: Anticancer activity against human DU145 cells. The test is classed as functional. The essentials: as §1
For `CC[C@@H]1NC(=O)[C@@H](C)C/C(C)=C/[C@H](C)C[C@H](C)OC(=O)C[C@H](c2ccc(O)cc2)NC(=O)[C@@H](Cc2c(Br)[nH]c3ccccc23)N(C)C1=O` [JASPLAKINOLIDE D], it took 20 nM to inhibit growth by half (GI50). That is a double-digit nanomolar value.
Compound `C/C1=C\[C@H](C)C[C@H](C)OC(=O)C[C@H](c2ccc(O)cc2)NC(=O)[C@@H](Cc2c(Br)[nH]c3ccccc23)N(C)C(=O)[C@H](C)NC(=O)CC1` [JASPLAKINOLIDE F] came in with a 50% growth inhibitory concentration (GI50) of 290 nM.
In the case of `CCOC(=O)C[C@@H](NC(=O)[C@@H](Cc1c(Br)[nH]c2ccccc12)N(C)C(=O)[C@H](C)NC(=O)[C@@H](C)C/C(C)=C/[C@H](C)C[C@H](C)O)c1ccc(O)cc1`, the GI50 came to 3720 nM.

Values taken from ChEMBL document CHEMBL1765004 (2011).
